The source of these data is ChEMBL document CHEMBL1143123, “Novel analogs of D-e-MAPP and B13. Part 2: signature effects on bioactive sphingolipids” (2008).

Structures are written as SMILES. Calls of active or inactive are those of the source. No cut-off for these calls is given here.

The test system of experiment [1] is MCF7. The experiment in a line: Induction of endogenous C14-ceramide formation in human MCF7 cells after 10 hrs. Format: functional. Summed up: (§1)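 MCF7 cells grown in RPMI 1640 with 10% FCS at 37 °C in 5% CO2. Seeded near 50% density and treated 24 h later with compound in ethanol (0.1% final); controls got ethanol alone. Cells washed in cold PBS and extracted. Cer species, Sph and S1P measured by HPLC-MS/MS (C8 column, positive-ion MRM) against internal standards and calibration curves. Results given as pmol/nmol phospholipid phosphate, relative to ethanol controls.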

The test system of experiment [2] is MCF7. As to the kind of experiment: Induction of endogenous C24:1-ceramide formation in human MCF7 cells after 10 hrs. The experiment is classed as functional. A digest of the protocol: as §1
In experiment [3] the test system is MCF7. As to the kind of experiment: Increase in endogenous C14-ceramide level in human MCF7 cells after 24 hrs. The experiment is classed as functional. Summed up: (§2)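 MCF7 cells grown in RPMI 1640 with 10% FCS at 37 °C, 5% CO2. Seeded at ~50% density (1×10^6 cells), treated 24 h later with compounds in ethanol (0.1% final); controls got ethanol only. Cells washed in cold PBS and lipids extracted. Cer species and Sph quantified by HPLC-MS/MS (MRM, positive ion) against internal standards and calibration curves. Values given as pmol/nmol phospholipid and compared with ethanol controls.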

Experiment [4] concerns MCF7. The experiment in a line: Increase in endogenous sphingosine level in human MCF7 cells >5 uM after 24 hrs. Format: functional, cell-based. A digest of the protocol:
as §1

Experiment [5] relates to MCF7. The experiment in a line: Increase in endogenous sphingosine level in human MCF7 cells after 24 hrs. The experiment is classed as functional. A digest of the protocol:
as §1

The subject of experiment [6] is MCF7. The experiment in a line: Increase in endogenous C14-ceramide level in human MCF7 cells at 10 uM within 30 mins. The experiment is classed as functional. Summed up:
as §2

The subject of experiment [7] is MCF7. As to the kind of experiment: Increase in endogenous ceramide level in human MCF7 cells at 10 uM after 24 hrs. The experiment is classed as functional. Summed up: as §1
The subject of experiment [8] is MCF7. The experiment in a line: Increase in endogenous sphingosine-1-phosphate level in human MCF7 cells after 5 to 10 hrs. Format: functional, cell-based. A digest of the protocol: as §1
Experiment [9] deals with MCF7. As to the kind of experiment: Increase in endogenous C24:1-ceramide level in human MCF7 cells after 24 hrs. Format: functional. A digest of the protocol: as §1
The subject of experiment [10] is MCF7. The experiment in a line: Increase in endogenous ceramide level in human MCF7 cells upto 10 uM after 24 hrs. The experiment is classed as functional. A digest of the protocol: as §1
The test system of experiment [11] is MCF7. The experiment in a line: Induction of endogenous C16-ceramide formation in human MCF7 cells after 10 hrs. Format: functional. A digest of the protocol: as §1
Experiment [12] has as its system MCF7. As to the kind of experiment: Increase in endogenous sphingosine level in human MCF7 cells at 10 uM after 5 hrs. The experiment is classed as functional. Summed up:
as §1

Experiment [13] concerns MCF7. The experiment in a line: Increase in endogenous C16-ceramide level in human MCF7 cells after 24 hrs. Format: functional. Summed up:
as §2

As to `C[C@@H](NC(=O)CCCCCCCCCCCCCCC[n+]1ccccc1)[C@@H](O)c1ccccc1.[Br-]`, the Activity in the experiment on MCF7 [1] was 310%; in the experiment on MCF7 [2], 142%; with MCF7 [3], “Dose-dependent effect”; in the experiment on MCF7 [5], “Dose-dependent effect”; with MCF7 [6], 190%; with MCF7 [7], 260%. Also, the Activity entry is “Dose-dependent effect” in the experiment on MCF7 [9]; 260% with MCF7 [10]; 157% with MCF7 [11]; 300% in the experiment on MCF7 [12]; “Dose-dependent effect” with MCF7 [13]. For the same molecule, the outcome with MCF7 [4] and in the experiment on MCF7 [8] was Active.
